The source made the active and inactive calls. The rule behind the calls is not given here.
Key:
Oryctolagus cuniculus [1] = assay: Antiatrial fibrillation activity in methoxamine-sensitised rabbit assessed as increase in atrial effective refractory period at 0.17 mg/kg, iv measured 30 mins post infusion relative to control; assay type: functional
In short: (§1)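 Rabbit, iv infusion of compound in DMF (0.17 mg/mL) with a 0.17 mg/kg maintenance dose. AERP was normalized to DMF vehicle, with time counted from the start of the maintenance infusion. Tissues were collected after 30 min. n = 3 rabbits; means ± standard error.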

Oryctolagus cuniculus [2] = assay: Antiatrial fibrillation activity in methoxamine-sensitised rabbit assessed as plasma concentration required to show increase in atrial effective refractory period at 0.17 mg/kg, iv administered as 15 mins infusion; assay type: functional, organism-based; in short: as §1
Oryctolagus cuniculus [3] = assay: Antiatrial fibrillation activity in methoxamine-sensitised rabbit assessed as increase in atrial effective refractory period at 3 mg/kg, iv administered as 10 mins infusion relative to control; assay type: functional
In short: (§2)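 Rabbit, iv dosing at 1 or 3 mg/kg. AERP was measured at 10, 20 and 30 min time points as % prolongation, and plasma compound concentration was measured at the same time points and correlated with the AERP change.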

Oryctolagus cuniculus [4] = assay: Antiatrial fibrillation activity in methoxamine-sensitised rabbit assessed as increase in atrial effective refractory period at 3 mg/kg, iv administered as 30 mins infusion relative to control; assay type: functional; in short: as §2
Canis familiaris [5] = assay: Antiarrhythmic activity in mongrel dog heart failure model assessed as reduction in pacing-induced total atrial fibrillation duration at 0.1 to 0.3 mg/kg, po; assay type: functional, organism-based; conditions: Canis lupus familiaris
In short: (§3)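 Simultaneous atrio-ventricular pacing dog model of atrial arrhythmia. Compound was given orally at 0.1 or 0.3 mg/kg in 10% EtOH/40% propylene glycol/50% PEG 400. AF inducibility was scored as mean number of AF inductions and total AF duration, with QTc monitored and plasma concentration measured. n = 7 control, 5 (0.1 mg/kg) and 6 (0.3 mg/kg) dogs.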

[6] = Plasma concentration in methoxamine-sensitised rabbit at 3 mg/kg, iv administered as 20 mins infusion; assay type: ADME, organism-based, Oryctolagus cuniculus
[7] = Oral bioavailability in cynomolgus monkey at 1 mg/kg; assay type: ADME, organism-based, Macaca fascicularis; conditions: in vivo
In short: (§4)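 Single-dose PK study in mouse and rat (2 mg/kg iv, 5 mg/kg po), cynomolgus monkey (1 mg/kg iv and po) and dog (0.1 mg/kg iv, 1 mg/kg po). Dosing vehicle was 1:4:5 EtOH/propylene glycol/PEG400. Clearance, Vss, half-life, Cmax, Tmax, AUC (μM h) and oral %F were derived from plasma levels.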

Oryctolagus cuniculus [8] = assay: Antiatrial fibrillation activity in methoxamine-sensitised rabbit assessed as increase in atrial effective refractory period at 1 mg/kg, iv administered as 20 mins infusion relative to control; assay type: functional; in short: as §2
Oryctolagus cuniculus [9] = assay: Antiatrial fibrillation activity in methoxamine-sensitised rabbit assessed as plasma concentration required to show 10% increase in atrial effective refractory period at 0.17 mg/kg, iv administered as 30 mins infusion; assay type: functional, organism-based; in short: as §1
[10] = Volume of distribution at steady state in rat at 2 mg/kg, iv or 5 mg/kg, po; assay type: ADME, organism-based; conditions: in vivo, read-out: Vdss
In short: (§5)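 Single-dose PK in mouse and rat (2 mg/kg iv, 5 mg/kg po), cynomolgus monkey (1 mg/kg iv and po) and dog (0.1 mg/kg iv, 1 mg/kg po). Dosing vehicle was 1:4:5 EtOH/propylene glycol/PEG400. Parameters reported: clearance, Vss, half-life, Cmax, Tmax, AUC and oral bioavailability.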

[11] = Half life in cynomolgus monkey at 1 mg/kg, iv or 1 mg/kg, po; assay type: ADME, organism-based, Macaca fascicularis; conditions: in vivo; in short: as §4
[12] = Plasma concentration in methoxamine-sensitised rabbit at 3 mg/kg, iv administered as 30 mins infusion; assay type: ADME, organism-based, Oryctolagus cuniculus
[13] = Ratio of drug level in Sprague-Dawley rat brain to plasma at 3 mg/kg, iv administered as 10 mins infusion by LC-MS/MS analysis; assay type: ADME, organism-based; conditions: brain and plasma, read-out: BPR
[14] = Cmax in dog at 0.1 mg/kg, iv or 1 mg/kg, po; assay type: ADME, organism-based, Canis lupus familiaris; conditions: in vivo; in short: as §4
[15] = Oral bioavailability in cynomolgus monkey at 1 mg/kg using crystalline form; assay type: ADME, organism-based, Macaca fascicularis; conditions: in vivo
In short: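 Oral %F in cynomolgus monkey at 1 mg/kg po, with the compound given as a micronized crystalline suspension rather than the solution vehicle (iv reference dose 1 mg/kg).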

Salmonella typhimurium = assay: Genotoxicity in Salmonella typhimurium by Ames test; assay type: toxicity; conditions: salmonella enterica subsp. enterica serovar typhimurium
Oryctolagus cuniculus [16] = assay: Antiatrial fibrillation activity in methoxamine-sensitised rabbit assessed as increase in atrial effective refractory period at 3 mg/kg, iv administered as 20 mins infusion relative to control; assay type: functional; in short: as §2
[17] = AUC in cynomolgus monkey at 1 mg/kg, iv or 1 mg/kg, po; assay type: ADME, organism-based, Macaca fascicularis; conditions: in vivo; in short: as §4
[18] = Cmax in mouse at 2 mg/kg, iv or 5 mg/kg, po; assay type: ADME, organism-based; conditions: in vivo; in short: as §4
Oryctolagus cuniculus [19] = assay: Antiatrial fibrillation activity in methoxamine-sensitised rabbit assessed as plasma concentration required to show increase in atrial effective refractory period at 0.17 mg/kg, iv measured 30 mins post infusion; assay type: functional, organism-based; in short: as §1
[20] = Protein binding in human plasma; assay type: ADME, cell-free; conditions: read-out: PPB
[21] = Cmax in rat at 2 mg/kg, iv or 5 mg/kg, po; assay type: ADME, organism-based; conditions: in vivo; in short: as §4
Rhesus monkey = assay: Drug absorption in monkey famotidine model at 10 mg/kg; assay type: ADME, organism-based, Macaca mulatta; conditions: in vivo
[22] = Plasma concentration in methoxamine-sensitised rabbit at 1 mg/kg, iv administered as 20 mins infusion; assay type: ADME, organism-based, Oryctolagus cuniculus
Canis familiaris [23] = assay: Effect on QTc interval in pacing-induced mongrel dog heart failure model at 0.1 to 0.3 mg/kg, po; assay type: organism-based, Canis lupus familiaris; conditions: in vivo; in short: as §3
[24] = Tmax in mouse at 2 mg/kg, iv or 5 mg/kg, po; assay type: ADME, organism-based; conditions: in vivo; in short: as §5
[25] = Protein binding in rat plasma; assay type: ADME, cell-free; conditions: read-out: PPB
[26] = AUC in mouse at 2 mg/kg, iv or 5 mg/kg, po; assay type: ADME, organism-based; conditions: in vivo; in short: as §4
[27] = Oral bioavailability in rat at 5 mg/kg using crystalline form; assay type: ADME, organism-based; conditions: in vivo
Oryctolagus cuniculus [28] = assay: Antiatrial fibrillation activity in methoxamine-sensitised rabbit assessed as increase in atrial effective refractory period at 0.17 mg/kg, iv measured 15 mins post infusion relative to control; assay type: functional; in short: as §1
[29] = Plasma concentration in methoxamine-sensitised rabbit at 1 mg/kg, iv administered as 30 mins infusion; assay type: ADME, organism-based, Oryctolagus cuniculus
[30] = Plasma concentration in methoxamine-sensitised rabbit at 3 mg/kg, iv administered as 10 mins infusion; assay type: ADME, organism-based, Oryctolagus cuniculus
[31] = AUC in rat at 2 mg/kg, iv or 5 mg/kg, po; assay type: ADME, organism-based; conditions: in vivo; in short: as §4
Oryctolagus cuniculus [32] = assay: Antiatrial fibrillation activity in methoxamine-sensitised rabbit assessed as plasma concentration required to show increase in atrial effective refractory period at 0.17 mg/kg, iv measured 15 mins post infusion; assay type: functional, organism-based; in short: as §1
[33] = Clearance in mouse at 2 mg/kg, iv or 5 mg/kg, po; assay type: ADME, organism-based; conditions: in vivo; in short: as §4
Oryctolagus cuniculus [34] = assay: Antiatrial fibrillation activity in methoxamine-sensitised rabbit assessed as plasma concentration required to show increase in atrial effective refractory period at 0.17 mg/kg, iv administered as 1 min infusion; assay type: functional, organism-based; in short: as §1
[35] = Cmax in cynomolgus monkey at 1 mg/kg, iv or 1 mg/kg, po; assay type: ADME, organism-based, Macaca fascicularis; conditions: in vivo; in short: as §4

Compound: NS(=O)(=O)c1cncc(-c2nc(NCc3ccccn3)c3c(-c4ccccc4)cccc3n2)c1 [BMS-919373]
- Activity (Oryctolagus cuniculus [1]): 11.4%
- Cp (Oryctolagus cuniculus [2]): 0.16 µM
- Activity (Oryctolagus cuniculus [3]): 10.8%
- Activity (Oryctolagus cuniculus [4]): 21.6 - 22%
- Activity (Canis familiaris [5]): Active
- concentration at 20 min [6]: 3.6 µM
- bioavailability [7]: 100%
- Activity (Oryctolagus cuniculus [8]): 10.6%
- Cp (Oryctolagus cuniculus [9]): 0.15 µM
- Vd [10]: 0.9 L/kg
- half-life [11]: 4.6 h
- concentration at 0.5 h [12]: 3.3 µM
- Kp at 10 min [13]: 0.1
- Cmax [14]: 7.8 µM
- bioavailability [15]: 54%
- Activity (Salmonella typhimurium): Non-Toxic
- Activity (Oryctolagus cuniculus [16]): 16.2%
- AUC [17]: 11 µM·h
- Cmax [18]: 4 µM
- Cp (Oryctolagus cuniculus [19]): 0.09 µM
- fraction unbound [20]: < 0.01
- Cmax [21]: 7.9 µM
- Drug absorption (Rhesus monkey): Active
- concentration at 20 min [22]: 1.1 µM
- Activity (Canis familiaris [23]): Non-Toxic
- Tmax [24]: 0.5 h
- fraction unbound [25]: < 0.01
- AUC [26]: 21 µM·h
- bioavailability [27]: 35%
- Activity (Oryctolagus cuniculus [28]): 9.5%
- concentration at 0.5 h [29]: 1.3 µM
- concentration at 10 min [30]: 2.3 µM
- AUC [31]: 49 µM·h
- Cp (Oryctolagus cuniculus [32]): 0.1 µM
- clearance [33]: 10.6 mL/min/kg
- Cp (Oryctolagus cuniculus [34]): 0.42 µM
- Cmax [35]: 0.9 µM
